From ChEMBL document CHEMBL3271971, “Antineoplastic and biochemical properties of arylsulfonylhydrazones of 2-formylpyridine N-oxide” (J Med Chem, 1976)

Experiments:
[1] = tested on: Mus musculus; assay: Effect on RNA synthesis in tumor of CD-1 mouse allografted with mouse S180A cells assessed as [3H]-uridine incorporation at 20 mg/kg, ip pretreated for 1 hr followed by radiotracer-addition measured after 1 hr relative to control; assay type: functional; details: route intraperitoneal
How it was run: (§1)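 Sarcoma 180 ascites cells implanted 6 days earlier. Mice received a single ip dose of 10–80 mg/kg, then 1 h later an ip tracer: 200 μg thymidine-3H, 200 μg uridine-3H or 125 μg DL-leucine-14C. Tracer was incorporated for 1 h. Specific activity of tumor-cell DNA, RNA or protein is expressed as % of untreated controls. Values are means of 4-16 mice, each analyzed separately.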

[2] = tested on: Mus musculus; assay: Effect on protein synthesis in tumor of CD-1 mouse allografted with mouse S180A cells assessed as [14C]-leucine incorporation at 20 mg/kg, ip pretreated for 1 hr followed by radiotracer-addition measured after 1 hr relative to control; assay type: functional; details: route intraperitoneal; how it was run: as §1
[3] = tested on: Mus musculus; assay: Effect on DNA synthesis in tumor of CD-1 mouse allografted with mouse S180A cells assessed as [3H]-thymidine incorporation at 80 mg/kg, ip pretreated for 6 hrs followed by radiotracer-addition measured after 1 hr relative to control; assay type: functional; details: route intraperitoneal
How it was run: (§2)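 Mice bearing 6-day Sarcoma 180 ascites implants received a single ip dose of 80 mg/kg. At the stated pretreatment time they were given ip tracer: 200 μg thymidine-3H, 200 μg uridine-3H or 125 μg DL-leucine-14C. After 1 h of incorporation, specific radioactivity of DNA, RNA or protein was read as % of control incorporation.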

[4] = tested on: Mus musculus; assay: Effect on DNA synthesis in tumor of CD-1 mouse allografted with mouse S180A cells assessed as [3H]-thymidine incorporation at 80 mg/kg, ip pretreated for 12 hrs followed by radiotracer-addition measured after 1 hr relative to control; assay type: functional; details: route intraperitoneal; how it was run: as §2
[5] = tested on: Mus musculus; assay: Effect on protein synthesis in tumor of CD-1 mouse allografted with mouse S180A cells assessed as [14C]-leucine incorporation at 80 mg/kg, ip pretreated for 3 hrs followed by radiotracer-addition measured after 1 hr relative to control; assay type: functional; details: route intraperitoneal; how it was run: as §2
[6] = tested on: Mus musculus; assay: Effect on protein synthesis in tumor of CD-1 mouse allografted with mouse S180A cells assessed as [14C]-leucine incorporation at 80 mg/kg, ip pretreated for 6 hrs followed by radiotracer-addition measured after 1 hr relative to control; assay type: functional; details: route intraperitoneal; how it was run: as §2
[7] = Antineoplastic activity against mouse S180A cells allografted in CD-1 mouse assessed as maximum dose required for increase in mouse survival administered qd for 6 days; assay type: functional
[8] = Antineoplastic activity against mouse S180A cells allografted in CD-1 mouse assessed as average survival at maximum effective dose administered qd for 6 days relative to control; assay type: functional
How it was run: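 Sarcoma 180 ascites cells were transplanted from a donor mouse bearing a 7-day tumour. Each agent was tested at 10–60 mg/kg/day, once daily for six consecutive days, starting 24 h after transplantation, in groups of 5–10 mice. Pooled untreated controls totalled 40 mice. Mice surviving beyond 50 days were counted as 50-day survivors, and body-weight change over therapy served as the toxicity index.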

[9] = tested on: Mus musculus; assay: Toxicity in CD-1 mouse allografted with mouse S180A cells assessed as change in body weight at 20 mg/kg administered qd for 6 days (reference value: 23.2%); assay type: organism-based; parameters: dose 20 mg/kg; details: in vivo, 144 h
[10] = tested on: Mus musculus; assay: Toxicity in CD-1 mouse allografted with mouse S180A cells assessed as change in body weight at 60 mg/kg administered qd for 6 days (reference value: 23.2%); assay type: organism-based; parameters: dose 60 mg/kg; details: in vivo, 144 h
[11] = Antineoplastic activity against mouse S180A cells allografted in CD-1 mouse assessed as average survival at 20 mg/kg administered qd for 6 days (reference value: 12.9 +/- 1.2 days); assay type: functional
How it was run: (§3)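 Ascitic tumours were transplanted from an appropriate donor mouse carrying a 7-day tumour growth. Drug was given at 10–60 mg/kg/day for six consecutive days. Sensitivity was judged by prolongation of survival time relative to untreated tumour-bearing controls. Mice were weighed throughout, and percentage weight change from onset to end of therapy indicated toxicity.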

[12] = Antineoplastic activity against mouse S180A cells allografted in CD-1 mouse assessed as average survival at 60 mg/kg administered qd for 6 days (reference value: 12.9 +/- 1.2 days); assay type: functional; how it was run: as §3
[13] = Antineoplastic activity against mouse S180A cells allografted in CD-1 mouse assessed as mouse survival at 20 mg/kg administered qd for 6 days measured for 50 days relative to control; assay type: functional; how it was run: as §3
[14] = tested on: Mus musculus; assay: Toxicity in CD-1 mouse allografted with 1-formylisoquinoline thiosemicarbazone-resistant mouse S180A cells assessed as change in body weight at 40 mg/kg administered qd for 6 days (reference value: 29.6%); assay type: organism-based; parameters: dose 40 mg/kg; details: in vivo, 144 h
How it was run: (§4)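 Ascitic tumors were transplanted from a donor mouse bearing a 7-day tumor. Daily doses were given for six consecutive days. Percentage body-weight change from onset to termination of therapy served as the index of drug toxicity.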

[15] = tested on: Mus musculus; assay: Toxicity in BDF1 mouse allografted with mouse L1210 cells assessed as change in body weight at 40 mg/kg administered qd for 6 days (reference value: 13.6%); assay type: organism-based; parameters: dose 40 mg/kg; details: in vivo, 144 h; how it was run: as §4
[16] = tested on: L1210; assay: Antineoplastic activity against mouse L1210 cells allografted in BDF1 mouse assessed as average survival at 20 mg/kg administered qd for 6 days (reference value: 8.2 +/- 0.4 days); assay type: functional; how it was run: as §3
[17] = tested on: L1210; assay: Antineoplastic activity against mouse L1210 cells allografted in BDF1 mouse assessed as average survival at 40 mg/kg administered qd for 6 days (reference value: 8.2 +/- 0.4 days); assay type: functional; how it was run: as §3
[18] = tested on: Mus musculus; assay: Toxicity in CD-1 mouse allografted with mouse EAC cells assessed as change in body weight at 20 mg/kg administered qd for 6 days (reference value: 26.8%); assay type: organism-based, Ehrlich; parameters: dose 20 mg/kg; details: in vivo, 144 h; how it was run: as §4
[19] = tested on: Mus musculus; assay: Toxicity in CD-1 mouse allografted with mouse EAC cells assessed as change in body weight at 40 mg/kg administered qd for 6 days (reference value: 26.8%); assay type: organism-based, Ehrlich; parameters: dose 40 mg/kg; details: in vivo, 144 h; how it was run: as §4
[20] = tested on: Ehrlich; assay: Antineoplastic activity against mouse EAC cells allografted in CD-1 mouse assessed as average survival at 40 mg/kg administered qd for 6 days (reference value: 14.4 +/- 1.2 days); assay type: functional; how it was run: as §3
[21] = tested on: Mus musculus; assay: Toxicity in C3H mouse allografted with mouse Hepa129 cells assessed as change in body weight at 40 mg/kg administered qd for 6 days (reference value: 13.5%); assay type: organism-based; parameters: dose 40 mg/kg; details: in vivo, 144 h; how it was run: as §4
[22] = tested on: Mus musculus; assay: Toxicity in C3H mouse allografted with mouse Hepa129 cells assessed as change in body weight at 60 mg/kg administered qd for 6 days (reference value: 13.5%); assay type: organism-based; parameters: dose 60 mg/kg; details: in vivo, 144 h; how it was run: as §4
[23] = tested on: Mus musculus; assay: Effect on DNA synthesis in tumor of CD-1 mouse allografted with mouse S180A cells assessed as [3H]-thymidine incorporation at 40 mg/kg, ip pretreated for 1 hr followed by radiotracer-addition measured after 1 hr relative to control; assay type: functional; details: route intraperitoneal; how it was run: as §1
[24] = tested on: Mus musculus; assay: Effect on DNA synthesis in tumor of CD-1 mouse allografted with mouse S180A cells assessed as [3H]-thymidine incorporation at 80 mg/kg, ip pretreated for 1 hr followed by radiotracer-addition measured after 1 hr relative to control; assay type: functional; details: route intraperitoneal; how it was run: as §1
[25] = tested on: Mus musculus; assay: Effect on RNA synthesis in tumor of CD-1 mouse allografted with mouse S180A cells assessed as [3H]-uridine incorporation at 10 mg/kg, ip pretreated for 1 hr followed by radiotracer-addition measured after 1 hr relative to control; assay type: functional; details: route intraperitoneal; how it was run: as §1

In the case of `Cc1ccc(S(=O)(=O)N/N=C/c2cccc[n+]2[O-])cc1`, the Activity [1] is reported as 71%, the Activity [2] is reported as 95% and the Activity [3] is reported as 63%. For the same compound, the Activity [4] was 57%, the Activity [5] was 70% and the Activity [6] was 89%. It also gave an Activity [7] of 60 mg/kg, a T/C [8] of 307% and an Activity [9] of 21.6%. The Activity [10] was -8%, the Survival [11] was 24.9 days and the Survival [12] was 38.4 days. It also gave a survival at 20 mg/kg [13] of 10%, an Activity [14] of 3.4% and an Activity [15] of 2.8%. It also gave a Survival [16] of 8.6 days, a Survival [17] of 9.2 days and an Activity [18] of 2.4%. It also gave an Activity [19] of -3.3%, a Survival [20] of 47 days and an Activity [21] of 2.3%. For the same compound, the Activity [22] was -1.6%, the Activity [23] was 67% and the Activity [24] was 59%. It also gave an Activity [25] of 74%.
